# Results as given in ChEMBL document CHEMBL5055631, “Antitumor properties of novel sesquiterpene lactone analogs as NFκB inhibitors that bind to the IKKβ ubiquitin-like domain (ULD)” (Eur J Med Chem, 2021).
# Assays:
# Assay type in all cases: functional
# [1] = tested on: ACHN; assay: Anticancer activity against human ACHN cells assessed as cell growth inhibition incubated for 48 hrs by SRB method
# Procedure, shortened: (§1)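 NCI-60 panel (DTP). Cells in RPMI 1640 with 5% FBS, 2 mM L-glutamine, seeded at 5,000–40,000 per well by doubling time and preincubated 24 h at 37 °C, 5% CO2. Time-zero plates TCA-fixed. DMSO stocks diluted in medium with gentamicin, tested at 100 μM, 10 μM, 1 μM, 0.1 μM and 10 nM for 48 h. Cells fixed with cold TCA, stained with SRB, absorbance read at 515 nm.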
# [2] = tested on: EKVX; assay: Anticancer activity against human EKVX cells assessed as cell growth inhibition incubated for 48 hrs by SRB method; procedure, shortened: as §1
# [3] = tested on: HT-29; assay: Anticancer activity against human HT29 cells assessed as cell growth inhibition incubated for 48 hrs by SRB method; procedure, shortened: as §1
# [4] = tested on: HCT-15; assay: Anticancer activity against human HCT-15 cells assessed as cell growth inhibition incubated for 48 hrs by SRB method; procedure, shortened: as §1
# [5] = tested on: HCC 2998; assay: Anticancer activity against human HCC 2998 cells assessed as cell growth inhibition incubated for 48 hrs by SRB method; procedure, shortened: as §1
# [6] = tested on: MCF7; assay: Anticancer activity against human MCF7 cells assessed as cell growth inhibition incubated for 48 hrs by SRB method; procedure, shortened: as §1
# [7] = tested on: HCT-116; assay: Anticancer activity against human HCT-116 cells assessed as cell growth inhibition incubated for 48 hrs by SRB method; procedure, shortened: as §1
# [8] = tested on: OVCAR-4; assay: Anticancer activity against human OVCAR-4 cells assessed as cell growth inhibition incubated for 48 hrs by SRB method
# [9] = tested on: RXF 393; assay: Anticancer activity against human RXF 393 cells assessed as cell growth inhibition incubated for 48 hrs by SRB method; procedure, shortened: as §1
# [10] = tested on: HL-60(TB); assay: Anticancer activity against human HL-60(TB) cells assessed as cell growth inhibition incubated for 48 hrs by SRB method
# [11] = tested on: MOLT-4; assay: Anticancer activity against human MOLT-4 assessed as cell growth inhibition incubated for 48 hrs by SRB method
# [12] = tested on: NCI-H226; assay: Anticancer activity against human NCI-H226 cells assessed as cell growth inhibition incubated for 48 hrs by SRB method; procedure, shortened: as §1
# [13] = tested on: OVCAR-8; assay: Anticancer activity against human OVCAR-8 cells assessed as cell growth inhibition incubated for 48 hrs by SRB method; procedure, shortened: as §1
# [14] = tested on: NCI-H522; assay: Anticancer activity against human NCI-H522 cells assessed as cell growth inhibition incubated for 48 hrs by SRB method
# [15] = tested on: SNB-19; assay: Anticancer activity against human SNB-19 cells assessed as cell growth inhibition incubated for 48 hrs by SRB method; procedure, shortened: as §1
# [16] = tested on: OVCAR-5; assay: Anticancer activity against human OVCAR-5 cells assessed as cell growth inhibition incubated for 48 hrs by SRB method
# [17] = tested on: MDA-MB-231; assay: Anticancer activity against human MDA-MB-231 cells assessed as cell growth inhibition incubated for 48 hrs by SRB method; procedure, shortened: as §1
# [18] = tested on: SK-MEL-28; assay: Anticancer activity against human SK-MEL-28 cells assessed as cell growth inhibition incubated for 48 hrs by SRB method; procedure, shortened: as §1
# [19] = tested on: COLO 205; assay: Anticancer activity against human COLO 205 cells assessed as cell growth inhibition incubated for 48 hrs by SRB method
# [20] = tested on: NCI-H460; assay: Anticancer activity against human NCI-H460 cells assessed as cell growth inhibition incubated for 48 hrs by SRB method; procedure, shortened: as §1
# [21] = tested on: MDA-MB-435; assay: Anticancer activity against human MDA-MB-435 cells assessed as cell growth inhibition incubated for 48 hrs by SRB method; procedure, shortened: as §1
# [22] = tested on: M14; assay: Anticancer activity against human M14 cells assessed as cell growth inhibition incubated for 48 hrs by SRB method; procedure, shortened: as §1
# [23] = tested on: SR; assay: Anticancer activity against human SR cells assessed as cell growth inhibition incubated for 48 hrs by SRB method; procedure, shortened: as §1
# [24] = tested on: NCI-H23; assay: Anticancer activity against human NCI-H23 cells assessed as cell growth inhibition incubated for 48 hrs by SRB method; procedure, shortened: as §1
# [25] = tested on: HOP-62; assay: Anticancer activity against human HOP-62 cells assessed as cell growth inhibition incubated for 48 hrs by SRB method; procedure, shortened: as §1
# [26] = tested on: TK-10; assay: Anticancer activity against human TK-10 cells assessed as cell growth inhibition incubated for 48 hrs by SRB method
# Procedure, shortened: (§2)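 NCI-60 panel, SRB assay. Cells grown in RPMI 1640 with 5% FBS and 2 mM L-glutamine, seeded at 5,000–40,000 cells/well depending on doubling time, and preincubated 24 h at 37 °C with 5% CO2. Time-zero plates were TCA-fixed. Compounds came from DMSO stocks and were tested at 100 μM, 10 μM, 1 μM, 0.1 μM and 10 nM for 48 h. Cells were fixed with cold TCA and stained with 0.4% SRB, and the dye was solubilized in 10 mM Tris base with A515 read.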
# [27] = tested on: BT-549; assay: Anticancer activity against human BT-549 cells assessed as cell growth inhibition incubated for 48 hrs by SRB method; procedure, shortened: as §1
# [28] = tested on: IGROV-1; assay: Anticancer activity against human IGROV-1 cells assessed as cell growth inhibition incubated for 48 hrs by SRB method; procedure, shortened: as §1
# [29] = tested on: SF-295; assay: Anticancer activity against human SF-295 cells assessed as cell growth inhibition incubated for 48 hrs by SRB method; procedure, shortened: as §1
# [30] = tested on: 786-0; assay: Anticancer activity against human 786-0 cells assessed as cell growth inhibition incubated for 48 hrs by SRB method; procedure, shortened: as §1
# [31] = tested on: DU-145; assay: Anticancer activity against human DU-145 cells assessed as cell growth inhibition incubated for 48 hrs by SRB method; procedure, shortened: as §1
# [32] = tested on: A549; assay: Anticancer activity against human A549 cells assessed as cell growth inhibition incubated for 48 hrs by SRB method; procedure, shortened: as §1
# [33] = Anticancer activity against human HS 578T cells assessed as cell growth inhibition incubated for 48 hrs by SRB method
# [34] = tested on: T47D; assay: Anticancer activity against human T47D cells assessed as cell growth inhibition incubated for 48 hrs by SRB method; procedure, shortened: as §1
# [35] = tested on: CAKI-1; assay: Anticancer activity against human CAKI-1 cells assessed as cell growth inhibition incubated for 48 hrs by SRB method; procedure, shortened: as §1
# [36] = tested on: A498; assay: Anticancer activity against human A498 cells assessed as cell growth inhibition incubated for 48 hrs by SRB method; procedure, shortened: as §1
# [37] = tested on: LOX IMVI; assay: Anticancer activity against human LOX IMVI cells assessed as cell growth inhibition incubated for 48 hrs by SRB method
# [38] = tested on: HOP-92; assay: Anticancer activity against human HOP-92 cells assessed as cell growth inhibition incubated for 48 hrs by SRB method
# [39] = tested on: UACC-62; assay: Anticancer activity against human UACC-62 cells assessed as cell growth inhibition incubated for 48 hrs by SRB method; procedure, shortened: as §2
# [40] = tested on: RPMI-8226; assay: Anticancer activity against human RPMI-8226 cells assessed as cell growth inhibition incubated for 48 hrs by SRB method
# [41] = tested on: NCI/ADR-RES; assay: Anticancer activity against human NCI/ADR-RES cells assessed as cell growth inhibition incubated for 48 hrs by SRB method; procedure, shortened: as §1
# [42] = tested on: SF-539; assay: Anticancer activity against human SF-539 cells assessed as cell growth inhibition incubated for 48 hrs by SRB method
# [43] = tested on: SF-268; assay: Anticancer activity against human SF-268 cells assessed as cell growth inhibition incubated for 48 hrs by SRB method; procedure, shortened: as §1
# [44] = tested on: CCRF-CEM; assay: Anticancer activity against human CCRF-CEM cells assessed as cell growth inhibition incubated for 48 hrs by sulforhodamine B assay
# [45] = tested on: Malme-3M; assay: Anticancer activity against human MALME-3M cells assessed as cell growth inhibition incubated for 48 hrs by SRB method
# [46] = tested on: K562; assay: Anticancer activity against human K562 cells assessed as cell growth inhibition incubated for 48 hrs by SRB method
# [47] = tested on: SW-620; assay: Anticancer activity against human SW-620 cells assessed as cell growth inhibition incubated for 48 hrs by SRB method
# [48] = tested on: KM12; assay: Anticancer activity against human KM12 cells assessed as cell growth inhibition incubated for 48 hrs by SRB method; procedure, shortened: as §1
# [49] = tested on: SNB-75; assay: Anticancer activity against human SNB-75 cells assessed as cell growth inhibition incubated for 48 hrs by SRB method
# [50] = tested on: PC-3; assay: Anticancer activity against human PC-3 cells assessed as cell growth inhibition incubated for 48 hrs by SRB method; procedure, shortened: as §1
# [51] = tested on: UO-31; assay: Anticancer activity against human UO-31 cells assessed as cell growth inhibition incubated for 48 hrs by SRB method
# Procedure, shortened: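 NCI-60 panel, SRB assay. Time-zero plates were TCA-fixed. Compounds came from DMSO stocks and were tested at 100 μM, 10 μM, 1 μM, 0.1 μM and 10 nM for 48 h. Cells were fixed with cold TCA and stained with 0.4% SRB, and the dye was solubilized in 10 mM Tris base with A515 read.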
# [52] = tested on: MDA-MB-468; assay: Anticancer activity against human MDA-MB-468 cells assessed as cell growth inhibition incubated for 48 hrs by SRB method; procedure, shortened: as §1
# [53] = tested on: UACC-257; assay: Anticancer activity against human UACC-257 assessed as cell growth inhibition incubated for 48 hrs by SRB method; procedure, shortened: as §2
# [54] = tested on: U-251; assay: Anticancer activity against human U-251 cells assessed as cell growth inhibition incubated for 48 hrs by SRB method; procedure, shortened: as §2
compound,measurement,setting,value
C=C1C(=O)O[C@H]2[C@H]1CC/C(COC(=O)NCCc1cccc(OC)c1)=C\CC[C@@]1(C)O[C@@H]21,GI50,[1],1370 nM
same,GI50,[2],1780 nM
same,GI50,[3],1140 nM
same,GI50,[4],1020 nM
same,GI50,[5],1680 nM
same,GI50,[6],2300 nM
same,GI50,[7],710 nM
same,GI50,[8],1260 nM
same,GI50,[9],1120 nM
same,GI50,[10],1360 nM
same,GI50,[11],2090 nM
same,GI50,[12],1570 nM
same,GI50,[13],1780 nM
same,GI50,[14],1020 nM
same,GI50,[15],1430 nM
same,GI50,[16],990 nM
same,GI50,[17],890 nM
same,GI50,[18],1730 nM
same,GI50,[19],1550 nM
same,GI50,[20],3940 nM
same,GI50,[21],1580 nM
same,GI50,[22],1290 nM
same,GI50,[23],510 nM
same,GI50,[24],1860 nM
same,GI50,[25],4.39 µM
same,GI50,[26],1.19 µM
same,GI50,[27],1560 nM
same,GI50,[28],1530 nM
same,GI50,[29],7.26 µM
same,GI50,[30],2260 nM
same,GI50,[31],1390 nM
same,GI50,[32],7.28 µM
same,GI50,[33],490 nM
same,GI50,[34],3.43 µM
same,GI50,[35],2350 nM
same,GI50,[36],2950 nM
same,GI50,[37],1340 nM
same,GI50,[38],1840 nM
same,GI50,[39],6.23 µM
same,GI50,[40],910 nM
same,GI50,[41],2250 nM
same,GI50,[42],1490 nM
same,GI50,[43],1780 nM
same,GI50,[44],340 nM
same,GI50,[45],1840 nM
same,GI50,[46],610 nM
same,GI50,[47],520 nM
same,GI50,[48],4.27 µM
same,GI50,[49],1470 nM
same,GI50,[50],1610 nM
same,GI50,[51],670 nM
same,GI50,[52],850 nM
same,GI50,[53],1990 nM
C=C1C(=O)O[C@@H]2C3O[C@]3(C)CC/C=C(\C)CC[C@@H]12 (some centres undefined),GI50,[7],10000 nM
same,GI50,[26],10 µM
same,GI50,[39],3.48 µM
C=C1C(=O)O[C@H]2[C@H]1CC/C(COC(=O)NCCc1ccc(Br)cc1)=C\CC[C@@]1(C)O[C@@H]21,GI50,[2],1540 nM
same,GI50,[3],1320 nM
same,GI50,[4],1010 nM
same,GI50,[5],1710 nM
same,GI50,[7],470 nM
same,GI50,[9],1320 nM
same,GI50,[10],1060 nM
same,GI50,[11],1690 nM
same,GI50,[12],1720 nM
same,GI50,[13],1560 nM
same,GI50,[14],1160 nM
same,GI50,[15],1390 nM
same,GI50,[16],980 nM
same,GI50,[19],1820 nM
same,GI50,[20],2060 nM
same,GI50,[21],1580 nM
same,GI50,[22],1260 nM
same,GI50,[23],430 nM
same,GI50,[24],1720 nM
same,GI50,[25],1.99 µM
same,GI50,[29],3.81 µM
same,GI50,[30],1490 nM
same,GI50,[32],2.59 µM
same,GI50,[54],1400 nM
same,GI50,[33],410 nM
same,GI50,[37],1180 nM
same,GI50,[38],1280 nM
same,GI50,[40],620 nM
same,GI50,[42],1460 nM
same,GI50,[43],1560 nM
same,GI50,[44],270 nM
same,GI50,[45],2090 nM
same,GI50,[46],530 nM
same,GI50,[47],710 nM
same,GI50,[48],1.95 µM
same,GI50,[49],1200 nM
same,GI50,[50],1730 nM
same,GI50,[52],840 nM
